Source: ChEMBL document CHEMBL1153416, “Synthesis and anti-inflammatory properties of 1alpha,25-dihydroxy-16-ene-20-cyclopropyl-24-oxo-vitamin D3, a hypocalcemic, stable metabolite of 1alpha,25-dihydroxy-16-ene-20-cyclopropyl-vitamin D3” (J Med Chem, 2009)
The source made the active and inactive calls. No cut-off for these calls is given here.

Legend:
PBMC [1] = test: Inhibition of LPS-induced TNFalpha production in human PBMC after 24 hrs by ELISA; type: functional, cell-based
PBMC [2] = test: Inhibition of IFN-gamma production in human PBMC after 5 days by ELISA-based mixed lymphocyte reaction assay; type: functional, cell-based; settings: 120 h
Mus musculus = test: Induction of hypercalceimia in orally dosed C57BL/6 mouse administered daily for 4 days by colorimetric assay; type: functional
How it was run: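 Eight-week-old female C57BL/6 mice, 3 per group, were given one oral dose daily for 4 days in miglyol, at 0.01 to 300 µg/kg. Serum was taken by tail bleed on day 5 and calcium measured colorimetrically.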

Vitamin D3 receptor [3] = target: T1, Vitamin D3 receptor (Homo sapiens, UniProt P11473); test: Activation of VDR in human THP1 cells assessed as increase in cathelicidin antimicrobial peptide mRNA expression by RT-PCR; type: cell-based, THP-1
T1 sequence (P11473 whole entry): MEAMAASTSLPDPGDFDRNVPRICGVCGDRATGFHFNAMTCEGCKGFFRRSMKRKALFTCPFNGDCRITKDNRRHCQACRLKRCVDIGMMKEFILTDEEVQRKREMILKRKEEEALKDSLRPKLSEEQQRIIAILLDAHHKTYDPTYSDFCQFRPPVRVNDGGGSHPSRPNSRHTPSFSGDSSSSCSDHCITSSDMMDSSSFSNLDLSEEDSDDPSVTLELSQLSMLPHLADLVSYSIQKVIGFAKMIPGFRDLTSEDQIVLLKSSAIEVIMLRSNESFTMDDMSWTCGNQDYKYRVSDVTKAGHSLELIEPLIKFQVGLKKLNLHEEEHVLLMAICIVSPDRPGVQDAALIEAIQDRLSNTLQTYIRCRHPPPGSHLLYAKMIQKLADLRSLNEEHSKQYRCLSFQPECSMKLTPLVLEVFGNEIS

PBMC [4] = test: Inhibition of LPS-induced IL12/23p40 production in human PBMC after 24 hrs by ELISA; type: functional, cell-based
PBMC [5] = test: Inhibition of LPS-induced IL6 production in human PBMC after 24 hrs by ELISA; type: functional, cell-based
[6] = target: T2, Vitamin D3 receptor (Homo sapiens) (UniProt P11473); test: Activation of VDR in human PBMC cells assessed as increase in 25-hydroxyvitamin D-24-hydroxylase mRNA expression at 10 pM by RT-PCR; type: cell-based
T2 sequence (whole entry): T1 sequence (P11473 whole entry)
How it was run: (§1)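 PBMCs were isolated from buffy coats on a Ficoll gradient. Agonists were freshly diluted in ethanol, with ethanol in the test conditions at no more than 0.00025%. RNA was DNase-treated to exclude genomic DNA. Transcripts were quantified by RT-PCR and normalized to the GAPDH signal.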

[7] = target: T2, Vitamin D3 receptor (Homo sapiens); test: Activation of VDR in human PBMC cells assessed as increase in 25-hydroxyvitamin D-24-hydroxylase mRNA expression at 100 pM by RT-PCR; type: cell-based; how it was run: as §1
[8] = target: T2, Vitamin D3 receptor (Homo sapiens); test: Activation of VDR in human PBMC cells assessed as increase in cathelicidin antimicrobial peptide mRNA expression at 10 pM by RT-PCR; type: cell-based; how it was run: as §1
[9] = target: T2, Vitamin D3 receptor (Homo sapiens); test: Activation of VDR in human PBMC cells assessed as increase in cathelicidin antimicrobial peptide mRNA expression at 100 pM by RT-PCR; type: cell-based; how it was run: as §1
Vitamin D3 receptor [10] = target: T1, Vitamin D3 receptor; test: Activation of VDR in human THP1 cells assessed as increase in 25-hydroxyvitamin D-24-hydroxylase mRNA expression by RT-PCR; type: cell-based, THP-1

## C=C1/C(=C\C=C2/CCC[C@]3(C)C(C4(CC#CC(O)(C(F)(F)F)C(F)(F)F)CC4)=CC[C@@H]23)C[C@@H](O)C[C@@H]1O
PBMC [1]
  IC50: 1000 pM
PBMC [2]
  IC50: 45 pM

## C=C1/C(=C\C=C2/CCC[C@]3(C)C(C4(CC#CC(C)(C)O)CC4)=CC[C@@H]23)C[C@@H](O)C[C@@H]1F
PBMC [1]
  IC50: > 100000 pM
PBMC [2]
  IC50: 16 pM

## CC(C)(O)C#CCC1(C2=CC[C@H]3/C(=C/C=C4C[C@@H](O)C[C@H](O)C4)CCC[C@]23C)CC1
PBMC [1]
  IC50: 1 pM
PBMC [2]
  IC50: 25 pM

## C=C1/C(=C\C=C2/CCC[C@]3(C)[C@@H]([C@H](C)CCCC(C)(C)O)CC[C@@H]23)C[C@@H](O)C[C@@H]1O [CALCITRIOL]
Mus musculus
  MTD: 0.3 µg/kg

## C[C@]12CCC/C(=C\C=C3C[C@@H](O)C[C@H](O)C3)[C@@H]1CC=C2C1(CC#CC(O)(C(F)(F)F)C(F)(F)F)CC1
PBMC [1]
  IC50: > 100000 pM
PBMC [2]
  IC50: 14 pM

## C=C1/C(=C\C=C2/CCC[C@]3(C)C(C4(CCCC(C)(C)O)CC4)=CC[C@@H]23)C[C@@H](O)C[C@@H]1O
Vitamin D3 receptor [3]
  EC50: 680 pM
PBMC [4]
  IC50: < 1 pM
PBMC [5]
  IC50: 3200 pM
Mus musculus
  MTD: 1 µg/kg
[6]
  Activity: Active
[7]
  Activity: Active
[8]
  Activity: Active
[9]
  Activity: Active
Vitamin D3 receptor [10]
  EC50: 680 pM

## C[C@]12CCC/C(=C\C=C3C[C@@H](O)C[C@H](O)C3)[C@@H]1CC=C2C1(C/C=C/C(O)(C(F)(F)F)C(F)(F)F)CC1
PBMC [1]
  IC50: > 100000 pM
PBMC [2]
  IC50: 12 pM

## C=C1/C(=C\C=C2/CCC[C@]3(C)C(C4(CCC(=O)C(C)(C)O)CC4)=CC[C@@H]23)C[C@@H](O)C[C@@H]1O
Vitamin D3 receptor [3]
  EC50: 690 pM
PBMC [4]
  IC50: < 1 pM
PBMC [5]
  IC50: 3500 pM
Mus musculus
  MTD: 3 µg/kg
PBMC [2]
  IC50: 25 pM
[6]
  Activity: Active
[7]
  Activity: Active
[8]
  Activity: Active
[9]
  Activity: Active
Vitamin D3 receptor [10]
  EC50: 690 pM

## C=C1/C(=C\C=C2/CCC[C@]3(C)C(C4(C/C=C/C(O)(C(F)(F)F)C(F)(F)F)CC4)=CC[C@@H]23)C[C@@H](O)C[C@@H]1O
PBMC [1]
  IC50: > 100000 pM
PBMC [2]
  IC50: 40 pM

## C=C1/C(=C\C=C2/CCC[C@]3(C)C(C4(CC#CC(C)(C)O)CC4)=CC[C@@H]23)C[C@@H](O)C[C@@H]1O
PBMC [1]
  IC50: 1 pM
PBMC [2]
  IC50: 34 pM

## C=C1/C(=C\C=C2/CCC[C@]3(C)C(C4(C/C=C/C(O)(C(F)(F)F)C(F)(F)F)CC4)=CC[C@@H]23)C[C@@H](O)C[C@@H]1F
PBMC [1]
  IC50: > 100000 pM
PBMC [2]
  IC50: 65 pM
